In ChEMBL document CHEMBL1148546, “3-Arylpiperazinylethyl-1H-pyrrolo[2,3-d]pyrimidine-2,4(3H,7H)-dione derivatives as novel, high-affinity and selective alpha(1)-adrenoceptor ligands” (Bioorg Med Chem Lett, 2006):

Tests used:
[1] = biological target: T1, 5-hydroxytryptamine receptor 1A (Homo sapiens, UniProt P08908); assay: Binding affinity to 5HT1A
T1 sequence (P08908 whole entry): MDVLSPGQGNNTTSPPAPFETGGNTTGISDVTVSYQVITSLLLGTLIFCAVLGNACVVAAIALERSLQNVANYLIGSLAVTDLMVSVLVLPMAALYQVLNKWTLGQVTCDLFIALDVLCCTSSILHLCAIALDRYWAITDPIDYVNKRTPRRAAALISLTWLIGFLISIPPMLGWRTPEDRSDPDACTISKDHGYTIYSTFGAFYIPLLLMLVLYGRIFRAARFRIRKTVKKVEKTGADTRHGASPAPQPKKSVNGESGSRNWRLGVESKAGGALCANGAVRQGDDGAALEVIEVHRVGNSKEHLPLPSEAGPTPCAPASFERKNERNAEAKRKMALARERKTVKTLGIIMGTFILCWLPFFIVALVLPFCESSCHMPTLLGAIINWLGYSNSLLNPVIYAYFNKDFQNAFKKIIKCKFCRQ

[2] = biological target: Alpha adrenergic receptor 1A and 1D (Rattus norvegicus) (UniProt P23944+P43140); assay: Selectivity for ADRA1D over ADRA1A; type: protein assay
Outline: (§1)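 Subtype selectivity is the antilog of the difference between the pKb values at α1A, α1B and α1D, measured in isolated rat prostatic vas deferens, spleen and thoracic aorta.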

[3] = organism: Rattus norvegicus; assay: Selectivity for ADRA1D over ADRA1B; outline: as §1
[4] = biological target: D(2) dopamine receptor (Homo sapiens, UniProt P14416); assay: Binding affinity to dopamine D2 receptor
[5] = biological target: Alpha adrenergic receptor 1A and 1B (Rattus norvegicus) (UniProt P15823+P43140); assay: Selectivity for ADRA1B over ADRA1A; type: protein assay; outline: as §1
[6] = organism: Homo sapiens; assay: Selectivity for 5HT1A over adrenergic alpha-1 receptor
Outline: (§2)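 Selectivity is the ratio of Ki at 5-HT1A, D1 or D2 to Ki at α1. Ki values are means (±SD) of three separate experiments.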

[7] = organism: Homo sapiens; assay: Selectivity for dopamine D1 over adrenergic alpha-1 receptor; outline: as §2
[8] = biological target: T2, Alpha-1A adrenergic receptor (Rattus norvegicus) (UniProt P43140); assay: Antagonistic activity at ADRA1A in isolated rat prostatic vas deferens; type: functional, tissue-based
T2 sequence (whole entry): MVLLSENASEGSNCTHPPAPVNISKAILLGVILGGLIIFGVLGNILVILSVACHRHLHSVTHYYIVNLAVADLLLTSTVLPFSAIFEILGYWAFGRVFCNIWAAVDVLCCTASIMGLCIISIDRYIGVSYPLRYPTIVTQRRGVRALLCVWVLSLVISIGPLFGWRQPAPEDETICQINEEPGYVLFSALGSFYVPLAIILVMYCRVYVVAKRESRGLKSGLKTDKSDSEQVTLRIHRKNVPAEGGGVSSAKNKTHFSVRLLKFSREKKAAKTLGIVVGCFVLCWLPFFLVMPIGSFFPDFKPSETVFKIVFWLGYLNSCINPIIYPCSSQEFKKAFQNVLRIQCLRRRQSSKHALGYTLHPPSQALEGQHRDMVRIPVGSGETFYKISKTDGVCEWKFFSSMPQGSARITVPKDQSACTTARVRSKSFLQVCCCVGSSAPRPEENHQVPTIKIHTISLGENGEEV
Outline: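 Antagonism in isolated rat tissues: prostatic vas deferens (α1A), spleen (α1B), thoracic aorta (α1D). Each compound tested at a single concentration, and each concentration was investigated at least four times. pKb was calculated by the van Rossum method. pA2 was derived from Arunlakshana–Schild plots. WB4101 was used as the standard.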

[9] = Selectivity for dopamine D2 over adrenergic alpha-1 receptor; outline: as §2
[10] = biological target: T3, Adrenergic receptor alpha-1 (Homo sapiens, UniProt P35348+P25100+P35368); assay: Binding affinity to adrenergic alpha-1 receptor; type: protein assay
T3 sequence (P35348 whole entry): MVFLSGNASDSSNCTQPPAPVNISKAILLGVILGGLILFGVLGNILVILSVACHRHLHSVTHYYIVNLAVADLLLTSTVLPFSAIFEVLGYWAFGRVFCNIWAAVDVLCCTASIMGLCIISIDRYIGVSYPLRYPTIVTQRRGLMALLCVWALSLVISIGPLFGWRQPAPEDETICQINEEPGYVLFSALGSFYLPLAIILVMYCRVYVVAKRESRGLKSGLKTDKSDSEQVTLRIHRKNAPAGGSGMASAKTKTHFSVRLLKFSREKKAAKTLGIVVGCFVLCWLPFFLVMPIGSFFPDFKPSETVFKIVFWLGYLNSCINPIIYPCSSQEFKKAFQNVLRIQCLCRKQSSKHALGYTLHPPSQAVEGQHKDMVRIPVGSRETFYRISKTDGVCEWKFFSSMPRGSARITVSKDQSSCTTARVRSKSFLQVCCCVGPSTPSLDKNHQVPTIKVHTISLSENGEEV
T3 sequence (P25100 whole entry): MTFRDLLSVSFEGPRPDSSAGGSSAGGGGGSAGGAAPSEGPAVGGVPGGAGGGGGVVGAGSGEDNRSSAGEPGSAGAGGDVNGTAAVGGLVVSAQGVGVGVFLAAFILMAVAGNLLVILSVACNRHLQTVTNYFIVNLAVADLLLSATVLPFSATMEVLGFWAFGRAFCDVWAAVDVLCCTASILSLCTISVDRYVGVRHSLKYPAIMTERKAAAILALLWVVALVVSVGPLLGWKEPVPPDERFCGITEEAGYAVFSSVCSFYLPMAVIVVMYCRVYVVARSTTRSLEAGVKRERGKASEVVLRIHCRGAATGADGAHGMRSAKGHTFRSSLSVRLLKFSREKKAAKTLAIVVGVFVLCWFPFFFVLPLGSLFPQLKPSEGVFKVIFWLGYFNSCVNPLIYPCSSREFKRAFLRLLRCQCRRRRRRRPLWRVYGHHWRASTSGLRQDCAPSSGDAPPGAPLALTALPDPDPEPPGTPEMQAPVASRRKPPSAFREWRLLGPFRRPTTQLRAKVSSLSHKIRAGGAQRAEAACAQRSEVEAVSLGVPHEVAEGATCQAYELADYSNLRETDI
T3 sequence (P35368 whole entry): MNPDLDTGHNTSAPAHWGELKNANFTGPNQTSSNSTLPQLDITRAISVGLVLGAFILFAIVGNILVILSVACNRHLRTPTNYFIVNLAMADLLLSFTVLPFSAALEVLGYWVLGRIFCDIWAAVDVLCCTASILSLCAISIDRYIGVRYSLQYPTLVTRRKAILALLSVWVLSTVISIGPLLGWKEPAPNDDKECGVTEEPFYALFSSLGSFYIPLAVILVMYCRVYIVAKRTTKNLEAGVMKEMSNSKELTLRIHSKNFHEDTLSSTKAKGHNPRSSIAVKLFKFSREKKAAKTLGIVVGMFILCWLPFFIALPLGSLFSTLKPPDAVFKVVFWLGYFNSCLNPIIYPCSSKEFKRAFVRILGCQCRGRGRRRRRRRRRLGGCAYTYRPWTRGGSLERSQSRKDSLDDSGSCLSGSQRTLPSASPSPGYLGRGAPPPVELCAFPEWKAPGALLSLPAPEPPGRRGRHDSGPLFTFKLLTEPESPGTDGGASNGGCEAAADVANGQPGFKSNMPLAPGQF

[11] = biological target: D(1A) dopamine receptor (Homo sapiens, UniProt P21728); assay: Binding affinity to dopamine D1 receptor
D(1A) dopamine receptor, sequence (P21728 whole entry): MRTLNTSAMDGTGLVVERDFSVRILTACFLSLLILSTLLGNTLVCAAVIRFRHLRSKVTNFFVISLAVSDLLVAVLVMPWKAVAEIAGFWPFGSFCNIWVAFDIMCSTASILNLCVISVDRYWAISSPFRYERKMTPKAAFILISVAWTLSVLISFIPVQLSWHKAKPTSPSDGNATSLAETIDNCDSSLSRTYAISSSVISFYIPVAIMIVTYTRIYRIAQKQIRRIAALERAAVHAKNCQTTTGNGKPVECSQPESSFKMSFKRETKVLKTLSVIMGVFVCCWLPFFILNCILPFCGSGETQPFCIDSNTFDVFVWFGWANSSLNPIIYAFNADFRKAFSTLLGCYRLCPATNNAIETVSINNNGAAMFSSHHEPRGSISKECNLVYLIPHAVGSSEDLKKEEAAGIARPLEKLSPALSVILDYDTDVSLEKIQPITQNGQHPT

D(2) dopamine receptor, sequence (P14416 whole entry): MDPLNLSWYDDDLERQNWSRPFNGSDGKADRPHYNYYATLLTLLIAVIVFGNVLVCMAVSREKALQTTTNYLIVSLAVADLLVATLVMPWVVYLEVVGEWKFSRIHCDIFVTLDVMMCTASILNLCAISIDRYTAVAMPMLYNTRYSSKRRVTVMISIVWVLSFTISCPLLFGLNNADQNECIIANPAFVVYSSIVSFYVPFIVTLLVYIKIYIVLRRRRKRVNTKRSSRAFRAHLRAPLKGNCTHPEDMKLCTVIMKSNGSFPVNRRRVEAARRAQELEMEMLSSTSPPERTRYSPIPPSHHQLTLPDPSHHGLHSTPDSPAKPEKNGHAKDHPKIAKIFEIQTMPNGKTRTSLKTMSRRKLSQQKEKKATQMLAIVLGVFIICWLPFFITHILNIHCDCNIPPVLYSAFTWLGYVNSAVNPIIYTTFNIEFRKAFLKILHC
Alpha adrenergic receptor 1A and 1B (Rattus norvegicus), sequence (P15823 whole entry, looked up, one chain of several): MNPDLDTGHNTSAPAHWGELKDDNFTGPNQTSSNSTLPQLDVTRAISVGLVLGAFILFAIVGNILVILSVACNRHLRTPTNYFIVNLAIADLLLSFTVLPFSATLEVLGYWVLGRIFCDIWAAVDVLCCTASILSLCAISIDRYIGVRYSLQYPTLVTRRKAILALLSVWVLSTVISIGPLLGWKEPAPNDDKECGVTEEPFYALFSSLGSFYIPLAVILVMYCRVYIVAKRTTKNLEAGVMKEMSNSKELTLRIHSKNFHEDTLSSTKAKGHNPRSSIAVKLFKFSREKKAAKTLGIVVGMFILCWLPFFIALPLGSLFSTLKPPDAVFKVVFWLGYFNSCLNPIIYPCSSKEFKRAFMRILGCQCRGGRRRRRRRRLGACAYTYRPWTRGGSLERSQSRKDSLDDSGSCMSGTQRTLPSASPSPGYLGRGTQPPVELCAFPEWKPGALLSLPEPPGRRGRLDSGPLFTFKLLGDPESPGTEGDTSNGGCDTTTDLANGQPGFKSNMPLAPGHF
Alpha adrenergic receptor 1A and 1D (Rattus norvegicus), sequence (P23944 whole entry, looked up, one chain of several): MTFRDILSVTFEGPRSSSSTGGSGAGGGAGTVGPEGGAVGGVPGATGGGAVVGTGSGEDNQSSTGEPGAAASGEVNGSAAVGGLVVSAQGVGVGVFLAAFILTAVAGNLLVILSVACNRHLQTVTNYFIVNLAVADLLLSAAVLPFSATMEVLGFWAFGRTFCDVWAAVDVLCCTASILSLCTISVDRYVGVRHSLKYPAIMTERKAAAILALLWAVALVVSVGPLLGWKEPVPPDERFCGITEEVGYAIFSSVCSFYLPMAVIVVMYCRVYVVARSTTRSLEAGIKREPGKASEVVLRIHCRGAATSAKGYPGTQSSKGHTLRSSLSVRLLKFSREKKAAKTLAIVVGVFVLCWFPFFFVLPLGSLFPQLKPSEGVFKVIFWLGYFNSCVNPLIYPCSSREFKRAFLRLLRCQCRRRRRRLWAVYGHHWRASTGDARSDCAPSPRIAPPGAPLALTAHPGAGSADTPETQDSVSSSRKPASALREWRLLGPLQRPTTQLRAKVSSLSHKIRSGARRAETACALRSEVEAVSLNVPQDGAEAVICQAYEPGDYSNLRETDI

| Ki [1] [nM] | Ratio pKb [2] | Ratio pKb [3] | Ki [4] [nM] | Ratio pKb [5] | Ratio Ki [6] | Ratio Ki [7] | pKb [8] | Ratio Ki [9] | Ki [10] [nM] | Ki [11] [nM] | SMILES |
| --- | --- | --- | --- | --- | --- | --- | --- | --- | --- | --- | --- |
| 1070 | 2 | 0.5 | 165 | 4 | 65 | 17 | 7.48 | 10 | 16.4 | 272 | COc1ccc(-c2cc3c(=O)n(CCN4CCN(c5ccccc5Cl)CC4)c(=O)[nH]c3[nH]2)cc1 |
| 1810 | 3 | 2 | 1720 | 2 | 155 | 33 | 7.25 | 147 | 11.71 | 389 | Cc1ccc(-c2cc3c(=O)n(CCN4CCN(c5ccccc5Cl)CC4)c(=O)[nH]c3[nH]2)cc1 |
| 1510 | 18 | 10 | 2370 | 2 | 573 | 206 | 6.41 | 898 | 2.64 | 544 | O=c1[nH]c2[nH]c(-c3ccc(Cl)cc3)cc2c(=O)n1CCN1CCN(c2ccccc2Cl)CC1 |

| SMILES | Ki [1] [nM] | Ratio pKb [2] | Ratio pKb [3] | Ki [4] [nM] | Ratio pKb [5] | Ratio Ki [6] | Ratio Ki [7] | pKb [8] | Ratio Ki [9] | Ki [10] [nM] | Ki [11] [nM] |
| --- | --- | --- | --- | --- | --- | --- | --- | --- | --- | --- | --- |
| Cc1ccc(-c2cc3[nH]c(=O)n(CCN4CCN(c5ccccc5Cl)CC4)c(=O)c3[nH]2)cc1 | > 10000 | 0.5 | 1 | > 10000 | 0.4 | > 500 | > 500 | 6.72 | > 500 | 17.26 | > 10000 |
